ChEMBL document CHEMBL3046214, “Friedelane triterpenes from Celastrus vulcanicola as photosynthetic inhibitors” (J Agric Food Chem, 2010)
One block for each compound: values may come before it. The source made the active and inactive calls. The rule behind the calls is not given here.

Columns and labels:
[1] = system: Spinacia oleracea; assay: Inhibition of photophosphorylation in Spinacia oleracea (spinach) leaves chloroplasts by titrimetry; format: functional
Summary of the method: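 Intact spinach chloroplasts (20 μg Chl/mL) were osmotically broken in 3 mL of weakly buffered medium: 100 mM sorbitol, 10 mM KCl, 5 mM MgCl2, 0.5 mM KCN, 1 mM tricine-KOH pH 8.0, 50 μM MV and 1 mM ADP. ATP synthesis was taken from the medium alkalization rate in the linear part of illumination, calibrated by HCl back-titration, as μmol ATP (mg Chl)-1 h-1. I50 was obtained from concentration-activity plots; three replicates.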

[2] = system: Spinacia oleracea; assay: Increase in Magnesium-transporting ATPase activity in Spinacia oleracea (spinach) leaves chloroplasts thylakoids at 1 mM
Summary of the method: (§1)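 Spinach chloroplasts were isolated in 350 mM sorbitol, 5 mM ascorbate, 20 mM MES pH 6.5, centrifuged at 3000g for 60 s, washed, and resuspended in 35 mM HEPES pH 7.6. Light-triggered Mg2+-ATPase activity of thylakoid membranes was measured as released inorganic phosphate. Ammonium chloride served as positive control.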

[3] = system: Spinacia oleracea; assay: Increase in Magnesium-transporting ATPase activity in Spinacia oleracea (spinach) leaves chloroplasts thylakoids at 2 mM; summary of the method: as §1
[4] = system: Spinacia oleracea; assay: Increase in Magnesium-transporting ATPase activity in Spinacia oleracea (spinach) leaves chloroplasts thylakoids at 3 mM; summary of the method: as §1

SMILES: C[C@H]1C(=O)CC[C@@H]2[C@]1(C)CC[C@H]1[C@@]2(C)CC[C@@]2(C)[C@@H]3C[C@](C)(CO)CC[C@]3(C)CC[C@]12C
inhibition [1]: inactive

IC50 ([1]; read-out: I50): 269 µM
SMILES: C[C@H]1C(=O)CC[C@@H]2[C@]1(C)CC[C@H]1[C@@]2(C)CC[C@@]2(C)[C@@H]3C[C@](C)(C(=O)O)CC[C@]3(C)CC[C@]12C [MAYTENOIC ACID]

Activity [2]: 128%
Activity [3]: 252%
Activity [4]: 234%
SMILES: Cl.N
